Compound activity from PubChem.
sdo1 growth: restores growth of sdo1-depleted yeast; S. cerevisiae sdo1-depleted JHY4D growth rescue, OD600 30 h; stronger effect = higher value; pdr5 snq2 efflux-pump mutant strain; z-score at 10 µM; hit rate 0.21% among 140,000; AID 817;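 active = z-score above 3 at both the 24 hr and the 30 hr optical density reads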;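 note: z-score against mean and SD of all compound wells on the same plate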
BB579 growth dn: reduces growth of yeast BB579 in restrictive medium; S. cerevisiae BB579 growth, OD615, 48 h; inhibition, % at 10 µM; hit rate 0.51% among 140,000; AID 804;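 active = inhibition above a set limit, 3 SD over the mean compound inhibition, cut at about 44% in these data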
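Test system: Saccharomyces cerevisiae DeaD strain BB579, replicative lifespan model yeast | Buffer or medium: Restrictive CSMM-D medium | Doses: One dose, 10 µM compound with 0.25% DMSO | Incubation: 48 h exposure, 30 °C | Detection: Culture absorbance at 615 nm | Control set: Amphotericin B at 10 µg/mL as positive control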
Measles CPE: protection of cells from measles virus. hit rate 1.5% among 140,000. protection (pct of control), % at 4 µM. Measles virus-infected cells, CPE protection, absorbance; in the data active = protection mostly above about 24%, no sharp cut-off; inactive = mostly below about 26%
Yeast life ext: extends the lifespan of yeast. S. cerevisiae growth with nicotinamide, OD615; deaD strain in restrictive glucose medium. inhibition of the nicotinamide effect, % at 10 µM. hit rate 0.68% among 130,000. AID 775;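 active = inhibition above a set limit, placed 3 SD over the median of all compounds, cut at about 26% in these data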;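 note: 0% = nicotinamide-treated wells and 100% = cells grown without nicotinamide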
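Assay system: engineered S. cerevisiae DeaD replicative-lifespan strain, galactose-grown log-phase cells; Buffer or medium: CSMM-D glucose medium, restrictive; Probe or stimulus: nicotinamide 1.5 mM; Compound: single dose 10 µM compound, 0.25% DMSO; Schedule: 4 h preincubation then 48 h treatment at 30 °C; Technique: OD615 measurement.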
RAM network inh: inhibitors of the yeast RAM network | S. cerevisiae dse1pr::URA3 reporter, 5-FOA growth OD615, 2 d; analog-sensitive cbk1-as2 kinase mutant strain | inhibition, % at 50 µM | hit rate 1.8% among 190,000 | AID 868;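 active = inhibition above a set limit, 3 SD over mean compound inhibition, cut at about 8.4% in these data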;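 note: 0% = DMSO-only wells with no growth and 100% = 10 µM 1-NA-PP1 full growth; inhibition rescues growth on 5-FOA so higher OD means more RAM inhibition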
The depositor's hits bear a star; . = no result shown. Compounds with a hit are over-represented: about 3.8% of the library has one in this group of screens.

SMILES | sdo1 growth | BB579 growth dn | Measles CPE | Yeast life ext | RAM network inh
Cc1c(C#N)c2ncn(Cc3ccccn3)c(=O)c2n1-c1ccccc1 | 1.9 | -3 | 24 | -26 | 1
Cc1ccc2c(c1)N(C(=O)CCC(=O)O)CCO2 | 1.9 | -26 | 28* | 6 | 3
CCOC(=O)c1c(C)[nH]c(C)c1C(=O)CSc1nc2ccccc2c(=O)n1-c1ccc(F)cc1 | . | . | . | . | 8
COc1ccccc1OCCCCN1CCN(c2ccccc2OC)CC1 | 0.55 | -56 | 3 | -5 | 1
O=C(CNC(=O)c1ccco1)NCC(=O)OCc1cccc(Cl)c1 | 0.04 | -20 | 8 | -4 | 1
COc1ccc(OC)c(Nc2nc3nonc3nc2N2CCCCC2)c1 | -0.4 | -17 | 17 | -11 | 3
CC(=O)N1/C(=C/c2ccc(N(C)C)cc2)C(=O)c2ccccc21 | . | . | . | . | -2
COCCN1C(=O)N[C@@H](c2ccccc2)C(C(C)=O)=C1C | 0.42 | -36 | 22 | 2 | 2
Cc1[nH]n(-c2ccccc2)c(=O)c1/C=N/N1C(=O)c2ccc3c4c(ccc(c24)C1=O)CC3 | 1.3 | 79* | 11 | -9 | 2
CN1C(=O)CSC1=NC12CC3CC(CC(C3)C1)C2 | 0.82 | 0 | 9 | 53* | 2
Cc1ccc(-c2nnn(CC(=O)N(c3cnc4ccccc4c3)C(C(=O)NC3CCCC3)c3ccncc3)n2)o1 (centres undefined) | . | . | . | . | 8.6*
O=C(Nc1ccccc1)N1CCn2c(nc3ccccc32)C1 | 1.1 | -12 | 48* | -6 | 2
O=C(/C=C/c1ccc(Cl)cc1)NCc1ccco1 | -0.87 | 11 | 18* | -7 | 0
CCN(CC)S(=O)(=O)c1ccc(N=NC2=C(O)CC(C)(C)CC2=O)cc1 | -0.57 | 2 | 27 | 3 | 0
O=C(C/C=N/OCc1ccc(Cl)cc1)c1cnc(-c2ccccc2)s1 | -0.32 | -38 | 13 | -18 | 11*
CC(C)Cc1cc(C(=O)Nc2sc3c(c2C#N)CCC3)no1 | 0.16 | -7 | 5 | 3 | 10*
COc1ccc(/C=C2\N=C(SC)N(c3ccccc3OC)C2=O)cc1 | . | . | . | . | 8.4*
Cc1cc(SCC(=O)O)nc2ccccc12 | . | . | . | . | 0
CC(=O)N1CCN(c2ccc(NC(=O)COc3ccc(Cl)cc3Cl)cc2)CC1 | -0.03 | -5 | 5 | -4 | 10*
CCOc1ccc(S(=O)(=O)Nc2ccc(C(=O)N/N=C/c3c(C)nn(-c4ccccc4)c3N3CCCC3)cc2)cc1 | 0.44 | -20 | 8 | 2 | 5
CCSc1nnc(NC(=O)C2(C)Cc3ccccc3C(=O)O2)s1 (centres undefined) | -1.3 | -3 | 3 | 37* | -1
O=C(NCCc1ccccc1)c1cc(S(=O)(=O)N2CCOCC2)ccc1F | -1.5 | -16 | 18 | -6 | 2
COc1ccc(OCC(=O)NNC(=O)c2cccc(S(=O)(=O)N(C)C)c2)cc1 | 0.69 | -26 | 13 | 31* | 0
O=C(c1ccc([N+](=O)[O-])cc1)n1nc(-c2ccccc2)nc1NCc1ccccc1 | -0.83 | 2 | 8 | -22 | 7
COc1cccc(-n2nnnc2S(C)(=O)=O)c1 | -1.4 | 74* | 13 | 18 | -1
SMILES | sdo1 growth | BB579 growth dn | Measles CPE | Yeast life ext | RAM network inh
Cc1ccc(NS(=O)(=O)c2ccc(CCC(=O)NCCCOC(C)C)cc2)cc1 | -0.01 | -27 | 25* | 3 | 0
CC(=NCCc1c(C)[nH]c2ccc(OC(F)(F)F)cc12)C1=C(O)CC(c2ccccc2)CC1=O (centres undefined) | . | . | . | . | 5
COc1ccc(/C=C/C(=O)OCC(=O)c2c(C)[nH]c3ccccc23)cc1OC | -1.6 | -17 | 16 | -2 | 0
O=C(NCc1ccco1)c1cc(-c2ccccn2)nc2ccccc12 | -0.12 | -24 | 5 | 5 | 3
Cc1ccc(NC(=O)CC(=O)NCCN2CCOCC2)cc1 | -0.56 | -7 | 9 | -11 | 4
CSc1cccc(NC(=O)CCCOc2ccc(Cl)cc2Cl)c1 | -1.3 | -51 | 3 | -2 | 11*
Cc1nn(-c2ccccc2)c2sc(-c3n[nH]c(=S)o3)cc12 | 0.01 | 72* | 0 | -23 | 0
C[C@H](CO)NC(=O)[C@H](C)[C@H]1C[C@]1(C)[C@H](NC(=O)OCc1ccccc1)c1ccccc1 | 0.19 | -38 | 17 | 3 | 0
Cc1ccc(C(=O)NN(CCC(=O)NC(C)(C)C)C2=NS(=O)(=O)c3ccccc32)cc1 | 1 | -12 | 7 | 2 | 9.6*
CCOC(=O)c1ccc(NC(=O)Cn2nnc(-c3ccccc3F)n2)cc1 | -1.1 | 14 | 1 | -5 | 0
CSCCC(=O)N1C(C)CCCC1C(=O)O (centres undefined) | 1.2 | -8 | 26* | -6 | 2
Cc1cc(CNC(=O)COc2ccc(F)cc2Cl)cc(C)c1O | . | . | . | . | 10*
CCOC(=O)CN1C(=O)SC(CC(=O)Nc2nccs2)C1=O (centres undefined) | 1.5 | -50 | 36* | -8 | -1
CCOc1ccc(/C=N/OCC(=O)Nc2ccc(OCc3ccccc3)cc2)cc1OC | -0.74 | -26 | 6 | -4 | 11*
O=C1C(=C(O)c2ccccc2)C(=O)c2ccccc21 | 0.44 | -40 | 13 | 42* | -1
CC(C)c1nnc(NC(=O)CSc2nnc(NC(=O)c3c(F)cccc3F)s2)s1 | . | . | . | . | 10*
CN1CCCCC1=NCCCn1cnc2c1c(=O)n(C)c(=O)n2C | 0.2 | -22 | 19* | -10 | 1
COC(=O)c1sc(-c2ccccc2)cc1NC(=O)c1ccc(F)cc1 | -0.22 | -29 | 20 | 1 | 3
CN(C)CCNC=C(C(=O)Nc1ccc(Cl)cc1Cl)C(=O)Nc1ccc(Cl)cc1Cl | -2.2 | 99* | 12 | -21 | 9.0*
COc1cccc(NC(=O)C(NCC(C)(C)CN(C)C)c2ccccc2)c1 (centres undefined) | -0.06 | -26 | 46* | -9 | 0
CCOC(=O)C1C(=O)C(C(C)=O)C(=O)CC1CC(C)SCC (centres undefined) | 0.01 | -50 | 7 | 93* | -2
O=c1ccc2cc(S(=O)(=O)Nc3ccc(F)cc3)ccc2o1 | 0.39 | -67 | 8 | -1 | 3
C=CCn1c(SC)nc2sc3c(c2c1=O)CCc1ccccc1-3 | -0.15 | -37 | 2 | -5 | 9.0*
O=C(CSc1ncn[nH]1)Nc1ccc(Cl)c(S(=O)(=O)N2CCOCC2)c1 | . | . | . | . | 1
CCOc1ccc(OCCCN(C)C)cc1 | 0.11 | -12 | 20 | -7 | 1
CCOC(=O)c1ccc(N2N=C(C)/C(=C/C=C/c3ccco3)C2=O)cc1 | -1.5 | -44 | 5 | . | 3
O=C(c1ccccc1)N1CCN(C(=S)NCc2ccc3c(c2)OCO3)CC1 | 0.31 | 0 | 2 | 7 | 2
Cn1c(=O)n(C)c2cc([N+](=O)[O-])c(N3CCN(S(=O)(=O)c4ccc5ccccc5c4)CC3)cc21 | -1.3 | -27 | 33* | -5 | 4
CCN(C(=O)c1ccc2c(Cl)c3c(nc2c1)CCC3)c1cccc(C)c1 | -1.4 | -38 | 4 | 39* | -1
Cc1cc(O)c(/C=N/Nc2cccc(Cl)c2)c(=O)o1 | -1.3 | 98* | 6 | -26 | -1
